Results gathered from unrelated publications.
Each line is one published result; the experiments were not run side by side.
PIK3C3: Phosphatidylinositol 3-kinase catalytic subunit type 3 (PIK3C3, Homo sapiens, UniProt Q8NEB9)
OPRL1: Nociceptin receptor (OPRL1, Homo sapiens, UniProt P41146)
ADRA2C: Alpha-2C adrenergic receptor (ADRA2C, Homo sapiens, UniProt P18825)
nupG: nupG (Escherichia coli, UniProt P0AFF4)
CA14: Carbonic anhydrase 14 (CA14, Homo sapiens, UniProt Q9ULX7)
ESR1: Estrogen receptor (ESR1, Homo sapiens, UniProt P03372)

| SMILES | target | test | conditions | measurement | value |
| --- | --- | --- | --- | --- | --- |
| CCC(=O)N1CCC(C(=O)NCC(=O)N2CCN(c3nc(-c4cnc(N)nc4C(F)F)nc(N4CCOCC4)n3)CC2)CC1 | PIK3C3 | binding, competition with immobilised ligand |  | Kd | 0.1 µM |
| CCOC(=O)[C@@]12C[C@@H]1[C@@H](n1ccc3c(NC)nc(C#Cc4ccccc4)nc31)[C@H](O)[C@@H]2O | OPRL1 | ligand displacement, radioligand |  | Ki | > 10 µM |
| COc1ccc2c(c1)c(CC(=O)O)c(C)n2C(=O)c1ccc(Cl)cc1 | Peroxisome proliferator-activated receptor gamma (Pparg, Mus musculus, UniProt P37238) | reporter gene, agonist, luciferase |  | EC50 | 12.1 µM |
| C=CC(=O)N1CCC(C(=O)N(C)CC(=O)N2CCN(c3nc(-c4cnc(N)nc4C(F)F)nc(N4CCOCC4)n3)CC2)CC1 | PIK3C3 | binding, competition with immobilised ligand |  | Kd | 0.275 µM |
| CCCCN1CCC(COC(=O)c2ccc(N)c(OCF)c2)CC1 | ADRA2C | cell-free assay, radioligand |  | Ki | 0.778 µM |
| CCCNc1nc2ccccc2n1Cc1ccc(Cl)cc1 | ADRA2C | ligand displacement, radioligand |  | Ki | 0.434 µM |
| Nc1ccn([C@@H]2O[C@H](CO)[C@@H](O)[C@H]2O)c(=O)n1 | nupG | binding, ITC |  | Kd | 144 µM |
| Cc1occc(=S)c1O | CA14 | enzyme activity, inhibitor, stopped-flow |  | Ki | 6.7 µM |
| Nc1nc2c(ncn2[C@@H]2O[C@H](COP(=O)(O)OP(=O)(O)O)[C@@H](OP(=O)(O)OP(=O)(O)O)[C@H]2O)c(=O)[nH]1 | pgk (Escherichia coli, UniProt P0A799) | binding, ITC |  | Kd | 493 µM |
| C[C@]12CCC3=C4CCC(=O)C=C4CC[C@H]3[C@@H]1CC[C@@]2(O)CC#N | ESR1 | reporter gene, agonist |  | EC50 | > 25 µM |
| C=C(C)[C@@H]1CC=C(C)C(=O)C1 | OR1A1 (Homo sapiens, UniProt Q9P1Q5) | cAMP, agonist, luciferase |  | EC50 | 7.29 µM |
| Oc1ccccc1F | Iodotyrosine deiodinase (Haliscomenobacter hydrossis, UniProt F4KU78) | binding, fluorescence |  | Kd | 20000 µM |
| C[C@]12CC[C@H](O)CC1=CC[C@@H]1[C@@H]2CC[C@]2(C)C(c3cccnc3)=CC[C@@H]12 | ESR1 | ligand displacement in cells, radioligand |  | Ki | 0.39 µM |
| C[C@H]1Oc2cc(cnc2N)-c2c(nn(C)c2C#N)CN(C)C(=O)c2ccc(F)cc21 | Serine/threonine-protein kinase PLK4 (PLK4, Homo sapiens, UniProt O00444) | cell-free assay | lysate | Ki | 0.107 µM |
| CNCC[C@@H](Oc1ccccc1CCCF)c1ccccc1 | Norepinephrine transporter (Slc6a2, Rattus norvegicus, UniProt Q9WTR4) | ligand displacement, radioligand | cell membranes | Ki | 0.023 µM |
| CC1Cc2ccccc2N1C(=O)NCCCCN(C)[C@@H]1Cc2cccc3[nH]c(=O)n(c23)C1 (mixture of isomers) | 5-hydroxytryptamine receptor 1A (HTR1A, Homo sapiens, UniProt P08908) | ligand displacement, radioligand |  | Ki | 0.0237 µM |
| Nc1ccnc2ccccc12 | ADRA2C | ligand displacement, radioligand | cell membranes | Ki | 81.3 µM |
| CNc1nc(C#Cc2ccc(Cl)s2)nc2c1ncn2[C@H]1[C@H](O)[C@H](O)[C@]2(C(=O)OCc3ccccc3)C[C@H]12 | OPRL1 | ligand displacement, radioligand |  | Ki | > 10 µM |
| Cc1cn([C@H]2C[C@H](O)[C@@H](CO)O2)c(=O)[nH]c1=O | nupG | binding, ITC |  | Kd | 162 µM |
| CCCC[C@H](NC(=O)[C@H](C)c1c(C)[nH]c2ccc(O)cc12)c1ncc(-c2cc3ccccc3nc2OC)[nH]1 | Prostaglandin E2 receptor EP3 subtype (PTGER3, Homo sapiens, UniProt P43115) | cell-free assay |  | Ki | 5.32 µM |
| On1ccccc1=S | CA14 | enzyme activity, inhibitor, stopped-flow |  | Ki | 7.1 µM |
